Results published in ChEMBL document CHEMBL4689842, “EUbOPEN Chemogenomics Library wave 1” (2021).

System: Fibroblast
Assay: Multiplex assay against human fibroblast
Type: toxicity, cell-based
Procedure, shortened: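 Hoechst33342, BioTracker Green Microtubule Cytoskeleton Dye, MitoTracker Red and Annexin V Alexa Fluor 680 were added to live cells at seeding, and imaging on a CQ1 microscope at 37°C and 5% CO2 followed compound addition. Gating by CellPathfinder machine learning separated cells into Hoechst high-intensity objects or normal cells, then normal cells into healthy, pyknosed or fragmented nuclei, then pyknosed cells into mitotic or apoptotic. Per cents of healthy-nucleus cells are reported for the tubulin, mitochondrial-mass and membrane-permeability phenotypes.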

[1] = 12 h, 1 µM, compound concentration 1 uM, replicate 1
[2] = 12 h, 1 µM, compound concentration 1 uM, replicate 2
[3] = 12 h, 10 µM, compound concentration 10 uM, replicate 1
[4] = 12 h, 10 µM, compound concentration 10 uM, replicate 2
[5] = 24 h, 1 µM, compound concentration 1 uM, replicate 1
[6] = 24 h, 1 µM, compound concentration 1 uM, replicate 2
[7] = 24 h, 10 µM, compound concentration 10 uM, replicate 1
[8] = 24 h, 10 µM, compound concentration 10 uM, replicate 2
[9] = 48 h, 1 µM, compound concentration 1 uM, replicate 1
[10] = 48 h, 1 µM, compound concentration 1 uM, replicate 2
[11] = 48 h, 10 µM, compound concentration 10 uM, replicate 1
[12] = 48 h, 10 µM, compound concentration 10 uM, replicate 2

## Cc1cc(C)cc(-c2cnc3cc(Cl)c(-c4cccc(O)c4)cc3c2OCCCN)c1
[1]
  Population Apoptotic (%): 44%
  Population Fragmented Nuclei (%): 38%
  Population Healthy Nuclei (%): 26%
  Population Hoechst High Intensity Objects (%): 16%
  Population Membrane Permeable-Phenotype (%): 38%
  Population Mitochondria Different-Phenotype (%): 30%
  Population Mitotic Cells (%): 55%
  Population Normal (%): 83%
  Population Pyknosed Nuclei (%): 36%
  Population Tubulin-Different-Phenotype (%): 61%
  Total Cell Count: 60
[2]
  Population Fragmented Nuclei (%): 11%
  Population Healthy Nuclei (%): 72%
  Population Hoechst High Intensity Objects (%): 10%
  Population Membrane Permeable-Phenotype (%): 2%
  Population Mitochondria Different-Phenotype (%): 82%
  Population Normal (%): 90%
  Population Pyknosed Nuclei (%): 16%
  Population Tubulin-Different-Phenotype (%): 56%
  Total Cell Count: 68
[3]
  Population Apoptotic (%): 33%
  Population Fragmented Nuclei (%): 31%
  Population Healthy Nuclei (%): 10%
  Population Hoechst High Intensity Objects (%): 11%
  Population Membrane Permeable-Phenotype (%): 53%
  Population Mitochondria Different-Phenotype (%): 7%
  Population Mitotic Cells (%): 66%
  Population Normal (%): 88%
  Population Pyknosed Nuclei (%): 57%
  Population Tubulin-Different-Phenotype (%): 100%
  Total Cell Count: 135
[4]
  Population Apoptotic (%): 70%
  Population Fragmented Nuclei (%): 16%
  Population Healthy Nuclei (%): 32%
  Population Hoechst High Intensity Objects (%): 8%
  Population Membrane Permeable-Phenotype (%): 90%
  Population Mitochondria Different-Phenotype (%): 95%
  Population Mitotic Cells (%): 29%
  Population Normal (%): 91%
  Population Pyknosed Nuclei (%): 50%
  Total Cell Count: 60
[5]
  Population Apoptotic (%): 40%
  Population Fragmented Nuclei (%): 54%
  Population Healthy Nuclei (%): 22%
  Population Hoechst High Intensity Objects (%): 21%
  Population Membrane Permeable-Phenotype (%): 10%
  Population Mitochondria Different-Phenotype (%): 10%
  Population Mitotic Cells (%): 60%
  Population Normal (%): 78%
  Population Pyknosed Nuclei (%): 22%
  Population Tubulin-Different-Phenotype (%): 20%
  Total Cell Count: 56
[6]
  Population Apoptotic (%): 62%
  Population Fragmented Nuclei (%): 11%
  Population Healthy Nuclei (%): 75%
  Population Hoechst High Intensity Objects (%): 3%
  Population Membrane Permeable-Phenotype (%): 2%
  Population Mitochondria Different-Phenotype (%): 78%
  Population Mitotic Cells (%): 37%
  Population Normal (%): 96%
  Population Pyknosed Nuclei (%): 13%
  Population Tubulin-Different-Phenotype (%): 28%
  Total Cell Count: 66
[7]
  Population Apoptotic (%): 38%
  Population Fragmented Nuclei (%): 28%
  Population Healthy Nuclei (%): 16%
  Population Hoechst High Intensity Objects (%): 12%
  Population Membrane Permeable-Phenotype (%): 54%
  Population Mitochondria Different-Phenotype (%): 4%
  Population Mitotic Cells (%): 61%
  Population Normal (%): 87%
  Population Pyknosed Nuclei (%): 54%
  Population Tubulin-Different-Phenotype (%): 90%
  Total Cell Count: 149
[8]
  Population Apoptotic (%): 93%
  Population Fragmented Nuclei (%): 24%
  Population Healthy Nuclei (%): 3%
  Population Hoechst High Intensity Objects (%): 7%
  Population Membrane Permeable-Phenotype (%): 50%
  Population Mitochondria Different-Phenotype (%): 50%
  Population Mitotic Cells (%): 6%
  Population Normal (%): 92%
  Population Pyknosed Nuclei (%): 72%
  Population Tubulin-Different-Phenotype (%): 50%
  Total Cell Count: 63
[9]
  Population Apoptotic (%): 64%
  Population Fragmented Nuclei (%): 37%
  Population Healthy Nuclei (%): 33%
  Population Hoechst High Intensity Objects (%): 20%
  Population Membrane Permeable-Phenotype (%): 37%
  Population Mitochondria Different-Phenotype (%): 37%
  Population Mitotic Cells (%): 35%
  Population Normal (%): 80%
  Population Pyknosed Nuclei (%): 29%
  Population Tubulin-Different-Phenotype (%): 56%
  Total Cell Count: 60
[10]
  Population Apoptotic (%): 75%
  Population Fragmented Nuclei (%): 41%
  Population Healthy Nuclei (%): 54%
  Population Hoechst High Intensity Objects (%): 17%
  Population Membrane Permeable-Phenotype (%): 22%
  Population Mitochondria Different-Phenotype (%): 9%
  Population Mitotic Cells (%): 25%
  Population Normal (%): 82%
  Population Pyknosed Nuclei (%): 4%
  Population Tubulin-Different-Phenotype (%): 62%
  Total Cell Count: 117
[11]
  Population Apoptotic (%): 56%
  Population Fragmented Nuclei (%): 45%
  Population Healthy Nuclei (%): 28%
  Population Hoechst High Intensity Objects (%): 39%
  Population Membrane Permeable-Phenotype (%): 37%
  Population Mitochondria Different-Phenotype (%): 7%
  Population Mitotic Cells (%): 44%
  Population Normal (%): 60%
  Population Pyknosed Nuclei (%): 26%
  Population Tubulin-Different-Phenotype (%): 81%
  Total Cell Count: 157
[12]
  Population Apoptotic (%): 93%
  Population Fragmented Nuclei (%): 39%
  Population Healthy Nuclei (%): 43%
  Population Hoechst High Intensity Objects (%): 31%
  Population Membrane Permeable-Phenotype (%): 12%
  Population Mitochondria Different-Phenotype (%): 82%
  Population Mitotic Cells (%): 6%
  Population Normal (%): 68%
  Population Pyknosed Nuclei (%): 16%
  Population Tubulin-Different-Phenotype (%): 92%
  Total Cell Count: 129
